Experiment [1] has as its target Bcr-Abl (T315I) (Homo sapiens, UniProt P00519+P11274, T315I). The experiment can be described thus: Cellular antiproliferative activity on mutant Bcr-Abl-T315I-Ba/F3. The experiment is classed as cell-based. The following applies: for Fold improvement relative to 3 against T315I mutant Bcr-Abl: relative to compound 3; for EC50: read-out: EC50 against T315I mutant. A digest of the protocol:
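Ba/F3 cells transformed with wild-type or T315I Bcr-Abl were tested for antiproliferative activity, with parental Ba/F3 cells tested alongside. The value is an EC50 from the cellular assay.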

For experiment [2], the target named is Bcr-Abl (wt) (Homo sapiens, UniProt P00519+P11274). The experiment can be described thus: Cellular antiproliferative activity on wtBcr-Abl-Ba/F3. In kind it is cell-based. The following applies: for Selectivity for Bcr-Abl dependent cellular growth: versus parental Ba/F3 cytotoxicity.
Experiment [3] concerns panel of 442 kinases. The following applies: cited from earlier work.
The subject of experiment [4] is panel of 442 kinases. In words: KINOMEscan kinase selectivity profiling. To be noted: 10 μM. In kind it is binding.
Where [5] appears, read: carbonyl group at the 6-position.

Read-outs that look alike come from different tables or passages of the source. Where only a bound is given, the exact number is not on record here.

Data on 7 compounds can be found in article PMC2901992 (Bioorganic & medicinal chemistry letters, 2010).

With `CCN1CCN(Cc2ccc(NC(=O)c3ccc(C)c(C#Cc4ccc(NC(C)=O)nc4)c3)cc2C(F)(F)F)CC1` [Compound 4], the “Fold improvement relative to 3 against T315I mutant Bcr-Abl” value in experiment [1] is reported as approximately 8 fold.

Turning to `CCN1CCN(Cc2ccc(NC(=O)c3ccc(C)c(C#Cc4ccc(NC(=O)C5CC5)nc4)c3)cc2C(F)(F)F)CC1` [Compound 5], in experiment [1], the “Fold improvement relative to 3 against T315I mutant Bcr-Abl” value is reported as approximately 8 fold.

Broadly, the EC50 is the concentration giving half of the maximal effect. As for `CCN1CCN(Cc2ccc(NC(=O)c3ccc(C)c(C#Cc4cnc5[nH]cnc5c4)c3)cc2C(F)(F)F)CC1` [Compound 14], the EC50 in experiment [1] is less than 100 nM.

On to `CCN1CCN(Cc2ccc(NC(=O)c3ccc(C)c(C#Cc4ccc(C(=O)NC)nc4)c3)cc2C(F)(F)F)CC1` [Compound 6], for which, in experiment [2] (setting [5]), the “Fold less potent EC50 against wild-type Bcr-Abl” value worked out at 6 fold. Also, the “Fold less potent EC50 against T315I Bcr-Abl” value in experiment [1] (setting [5]) came out at 6 fold.

Turning to `CCN1CCN(Cc2ccc(NC(=O)c3cccc(-c4ccc5nc(NC(=O)C6CC6)sc5n4)c3)cc2C(F)(F)F)CC1` [HG-7-85-01], in experiment [3], the “Selectivity score S10” value was 0.056.

For the compound `CCN1CCN(Cc2ccc(NC(=O)c3ccc(C)c(C#Cc4cnc5[nH]ccc5c4)c3)cc2C(F)(F)F)CC1` [Compound 12], the “Selectivity for Bcr-Abl dependent cellular growth” value in experiment [2] is reported as “up to 1000 fold”. Further, the EC50 in experiment [1] is less than 100 nM. Moreover, the “Number of kinases with ambit score of less than 10% of the DMSO control” value in experiment [4] (panel of 442 kinases) is recorded as 203 kinases. For the same compound, the “Ambit score of kinase hits (% of the DMSO control)” value in experiment [4] (hits: ABL, ARG, BLK, PITSLRE, CRIK, FMS/CSFR, DDR1, EphA8, FGFR4, HPK1, JNK2, KIT, LOK, LYN, GCK, MUSK, MYO3B, p38α, p38β, PDGFRα, PDGFRβ, RET, RIPK1, SRC, TAO1, TAO2, TAO3, TIE2) is listed as less than 0.1%.

With `CCN1CCN(Cc2ccc(NC(=O)c3ccc(C)c(C#Cc4cccnc4)c3)cc2C(F)(F)F)CC1` [Compound 3], in experiment [2], the “Selectivity for Bcr-Abl dependent cellular growth” value is recorded as “up to 1000 fold”. In addition, in experiment [4] (panel of 442 kinases), the “Number of kinases with ambit score of less than 10% of the DMSO control” value amounted to 193 kinases and the “Selectivity score S10” value is 0.427.
